{"data": "Results collected from several papers", "cell line": "HepG2", "read-out": "cell growth or viability"}
{"Structure (SMILES)": "N.N.[Cl][Pt][Cl]", "method": "MTT", "time": "48 h", "IC50": "14000 nM"}
{"Structure (SMILES)": "Nc1nc(-c2cccc(NC(=O)Nc3cccc(-c4c[nH]c(N)n4)c3)c2)c[nH]1", "method": "XTT", "time": "24 h", "IC50": "850000 nM"}
{"Structure (SMILES)": "COc1c2ccoc2cc2oc(=O)ccc12", "method": "WST-1", "time": "48 h", "IC50": "18100 nM"}
{"Structure (SMILES)": "Cl.O[C@]12C=C(c3nccc4c3[nH]c3ccccc34)[C@@H]3CCN(CCCC/C=C\\CC1)C[C@@]31C[C@@H]3/C=C\\CCCCN3[C@H]12", "method": "neutral red", "time": "48 h", "IC50": "1.55 µg/mL"}
{"Structure (SMILES)": "CC1=C(O)C(=O)C=C2C1=CC=C1[C@@]2(C)CC[C@@]2(C)[C@@H]3C[C@](C)(C(=O)OCCCn4cc(C=O)c5ccccc54)CC[C@]3(C)CC[C@]12C", "method": "MTT", "time": "48 h", "IC50": "1760 nM"}
{"Structure (SMILES)": "O=c1ccc2cc3ccoc3cc2o1", "method": "WST-1", "time": "48 h", "IC50": "17200 nM"}
{"Structure (SMILES)": "Cl.Cl.Nc1nc(-c2cc(F)cc(NC(=O)Nc3cc(F)cc(-c4c[nH]c(N)n4)c3)c2)c[nH]1", "method": "XTT", "time": "24 h", "IC50": "> 256 µg/mL"}
{"Structure (SMILES)": "CC[C@@]1(OC(=O)[C@@H]2CCCN2)C(=O)OCc2c1cc1n(c2=O)Cc2cc3cc4c(cc3nc2-1)OCO4", "method": "MTT", "IC50": "263 nM"}
{"Structure (SMILES)": "Cc1c2ccncc2c(C)c2c1[nH]c1ccccc12", "method": "MTT", "time": "72 h", "IC50": "0.45 µg/mL"}
{"Structure (SMILES)": "CC[C@@]1(OC(=O)[C@H](C)N)C(=O)OCc2c1cc1n(c2=O)Cc2cc3cc4c(cc3nc2-1)OCO4", "method": "MTT", "IC50": "101 nM"}
{"Structure (SMILES)": "CCC1(c2ccc(N)cc2)CCC(=O)NC1=O (centres unmarked)", "method": "CCK-8", "time": "48 h", "IC50": "> 50000 nM"}
{"Structure (SMILES)": "CC[C@@]1(OC(=O)C(C)c2cccc(C(=O)c3ccccc3)c2)C(=O)OCc2c1cc1n(c2=O)Cc2cc3cc4c(cc3nc2-1)OCO4 (some centres unmarked)", "method": "MTT", "IC50": "364 nM"}
{"Structure (SMILES)": "[Cl-].[Cl-].[Co+2]", "method": "MTT", "time": "48 h", "IC50": "> 150000 nM"}
{"Structure (SMILES)": "CC[C@@]1(OC(=O)[C@@H](N)Cc2ccccc2)C(=O)OCc2c1cc1n(c2=O)Cc2cc3cc4c(cc3nc2-1)OCO4", "method": "MTT", "IC50": "88 nM"}
{"Structure (SMILES)": "CC1=C(O)C(=O)C=C2C1=CC=C1[C@@]2(C)CC[C@@]2(C)[C@@H]3C[C@](C)(C(=O)O)CC[C@]3(C)CC[C@]12C", "method": "MTT", "time": "48 h", "IC50": "1230 nM"}
{"Structure (SMILES)": "CC[C@@]1(OC(=O)Cc2c(C)n(C(=O)c3ccc(Cl)cc3)c3ccc(OC)cc23)C(=O)OCc2c1cc1n(c2=O)Cc2cc3cc4c(cc3nc2-1)OCO4", "method": "MTT", "IC50": "32 nM"}
{"Structure (SMILES)": "O=C(O)CCCc1ccc(N(CCCl)CCCl)cc1", "method": "CCK-8", "time": "48 h", "IC50": "15100 nM"}
